Active and inactive are the calls of the source. The calls are words filed in the database; no cut-off is given here.
Key:
HepG2 [1] = assay: Induction of apoptosis in human HepG2 cells assessed as early apoptotic cells at 0.5 uM after 48 hrs by annexin V FITC and propidium iodide staining based flow cytometric analysis (reference value: 2.89%); assay type: functional
K562 [2] = assay: Induction of apoptosis in human K562 cells assessed as chromatin shrinking after 24 to 48 hrs by Hoechst 33258 staining based fluorescence microscopic method; assay type: functional, cell-based; settings: dose 1-4 µM, time 24-48 hrs
How it was run: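 K562 cells were exposed to 1.0, 2.0 or 4.0 test agent, with DMSO as vehicle control, for 24 h and 48 h. They were harvested, washed twice in PBS and stained with Hoechst 33258 (0.5 mg/mL in PBS) for 30 min in darkness. Slides were viewed by fluorescence microscopy with a DAPI filter. Three random fields of about 200 nuclei per sample were scored as % apoptotic nuclei. Three independent experiments.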

K562 [3] = assay: Induction of apoptosis in human K562 cells assessed as viable cells at 2 uM after 48 hrs by annexin V FITC and propidium iodide staining based flow cytometric analysis (reference value: 96.76%); assay type: functional; settings: read-out: Activity
HepG2 [4] = assay: Induction of mitochondrial membrane potential loss in human HepG2 cells after 48 hrs by JC1 staining based flow cytometric analysis; assay type: functional, cell-based; settings: dose 0.5-2 µM
How it was run: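 K562 and HepG2 cells in 6-well plates were exposed for 48 h at 0, 0.50, 1.0 and 2.0 µM, with DMSO vehicle control. After trypsinization, cells were stained with JC-1 (0.5 mg/mL) at 37 °C in darkness for 30 min, then washed with PBS. Membrane potential was read by flow cytometry. Mean ± SD, three independent experiments.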

K562 [5] = assay: Induction of apoptosis in human K562 cells assessed as increase in DR4 protein expression at 1 uM after 24 hrs by chemiluminescence based apoptosis array method; assay type: functional, cell-based
How it was run: (§1)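 K562 cells were treated with 1 test agent for 24 h. Diluted total-cell lysates were applied to a human apoptosis antibody array covering 35 apoptosis-related proteins for 24 h. Unbound protein was washed off, and arrays were probed with a biotinylated detection antibody for 1 h. Relative expression was read from chemiluminescent signal by digital imaging.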

K562 [6] = assay: Induction of cell cycle arrest in human K562 cells assessed as accumulation at S phase at 0.5 uM after 48 hrs by propidium iodide staining based flow cytometric analysis (reference value: 44.73 to 45.96%); assay type: functional
K562 [7] = assay: Induction of cell cycle arrest in human K562 cells assessed as accumulation at S phase at 1 uM after 48 hrs by propidium iodide staining based flow cytometric analysis (reference value: 44.73 to 45.96%); assay type: functional
K562 [8] = assay: Induction of apoptosis in human K562 cells assessed as decrease in C-IAP1 protein expression at 1 uM after 24 hrs by chemiluminescence based apoptosis array method; assay type: functional, cell-based; how it was run: as §1
[9] = Selectivity ratio of IC50 for cytotoxicity against human L02 cells to IC50 for antiproliferative activity against human HepG2 cells; assay type: toxicity, cell-based; settings: read-out: Ratio IC50
K562 [10] = assay: Induction of apoptosis in human K562 cells assessed as decrease in XIAP protein expression at 1 uM after 24 hrs by chemiluminescence based apoptosis array method; assay type: functional, cell-based; how it was run: as §1
B16 = assay: Antiproliferative activity against mouse B16 cells assessed as reduction in cell viability after 72 hrs by MTT assay; settings: B16, 72 h
K562 [11] = assay: Induction of cell cycle arrest in human K562 cells assessed as accumulation at G1 phase at 2 uM after 48 hrs by propidium iodide staining based flow cytometric analysis (reference value: 43.24 to 43.37%); assay type: functional
HepG2 [12] = assay: Induction of apoptosis in human HepG2 cells assessed as late apoptotic cells at 2 uM after 48 hrs by annexin V FITC and propidium iodide staining based flow cytometric analysis (reference value: 3.17%); assay type: functional
[13] = Selectivity ratio of IC50 for cytotoxicity against human PBMC cells to IC50 for antiproliferative activity against human K562 cells; assay type: toxicity, cell-based; settings: read-out: Ratio IC50
HepG2 [14] = assay: Induction of cell cycle arrest in human HepG2 cells assessed as accumulation at G2 phase at 0.5 uM after 48 hrs by propidium iodide staining based flow cytometric analysis (reference value: 16.48 to 16.97%); assay type: functional
How it was run: (§2)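 HepG2 cells were treated with 0, 0.50, 1.0 or 2.0 test agent for 48 h. Cells were washed in cold PBS and fixed in 70% ethanol at −20 °C overnight. DNA-content distribution was measured by flow cytometry. Mean ± SD, three independent experiments.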

HepG2 [15] = assay: Induction of cell cycle arrest in human HepG2 cells assessed as accumulation at G1 phase at 1 uM after 48 hrs by propidium iodide staining based flow cytometric analysis (reference value: 49.46 to 50.3%); assay type: functional; how it was run: as §2
HepG2 [16] = assay: Induction of apoptosis in human HepG2 cells assessed as necrotic cells at 0.5 uM after 48 hrs by annexin V FITC and propidium iodide staining based flow cytometric analysis (reference value: 0.89%); assay type: functional
HepG2 [17] = assay: Induction of apoptosis in human HepG2 cells assessed as viable cells at 0.5 uM after 48 hrs by annexin V FITC and propidium iodide staining based flow cytometric analysis (reference value: 93.5%); assay type: functional; settings: read-out: Activity
HepG2 [18] = assay: Induction of apoptosis in human HepG2 cells assessed as viable cells at 2 uM after 48 hrs by annexin V FITC and propidium iodide staining based flow cytometric analysis (reference value: 93.5%); assay type: functional; settings: read-out: Activity
[19] = Selectivity ratio of IC50 for cytotoxicity against human PBMC cells to IC50 for antiproliferative activity against human HepG2 cells; assay type: toxicity, cell-based; settings: read-out: Ratio IC50
K562 [20] = assay: Induction of cell cycle arrest in human K562 cells assessed as accumulation at G2 phase at 2 uM after 48 hrs by propidium iodide staining based flow cytometric analysis (reference value: 10.96 to 12.03%); assay type: functional
K562 [21] = assay: Induction of apoptosis in human K562 cells assessed as decrease in survivin protein expression at 1 uM after 24 hrs by chemiluminescence based apoptosis array method; assay type: functional, cell-based; how it was run: as §1
K562 [22] = assay: Induction of apoptosis in human K562 cells assessed as down regulation of procaspase-3 at 1 uM after 24 hrs by chemiluminescence based apoptosis array method; assay type: functional, cell-based; how it was run: as §1
K562 [23] = assay: Induction of apoptosis in human K562 cells assessed as late apoptotic cells at 0.5 uM after 48 hrs by annexin V FITC and propidium iodide staining based flow cytometric analysis (reference value: 0.42%); assay type: functional
HepG2 [24] = assay: Induction of cell cycle arrest in human HepG2 cells assessed as accumulation at S phase at 1 uM after 48 hrs by propidium iodide staining based flow cytometric analysis (reference value: 33.22 to 33.58%); assay type: functional
HepG2 [25] = assay: Induction of cell cycle arrest in human HepG2 cells assessed as accumulation at G1 phase at 0.5 uM after 48 hrs by propidium iodide staining based flow cytometric analysis (reference value: 49.46 to 50.3%); assay type: functional; how it was run: as §2
K562 [26] = assay: Induction of apoptosis in human K562 cells assessed as increase in DR5 protein expression at 1 uM after 24 hrs by chemiluminescence based apoptosis array method; assay type: functional, cell-based; how it was run: as §1
K562 [27] = assay: Induction of apoptosis in human K562 cells assessed as late apoptotic cells at 1 uM after 48 hrs by annexin V FITC and propidium iodide staining based flow cytometric analysis (reference value: 0.42%); assay type: functional
HepG2 [28] = assay: Induction of apoptosis in human HepG2 cells assessed as necrotic cells at 2 uM after 48 hrs by annexin V FITC and propidium iodide staining based flow cytometric analysis (reference value: 0.89%); assay type: functional

Which Activity (HepG2 [1]) does the source give for `C=C1C(=O)[C@]23[C@H](OC(=O)CCC(=O)OCCCCCCOc4ccc(-c5cc(=S)ss5)cc4)[C@H]1CC[C@H]2[C@@]12CO[C@@]3(O)[C@@H](O)[C@@H]1C(C)(C)CC[C@@H]2OC(C)=O` here?
The Activity was 10.52%.

And the Activity (K562 [2])?
The Activity was “Dose-dependent effect”.

And the viability at 2 µM (K562 [3])?
Its viability at 2 µM is 47.4%.

What about the Activity (HepG2 [4]) of the same molecule?
The Activity was “Dose-dependent effect”.

And the Activity (K562 [5])?
Its Activity is “Active”.

And the Activity (K562 [6])?
The Activity was 50.32%.

What about the Activity (K562 [7]) of the same molecule?
The Activity was 55.54%.

What about the Activity (K562 [8]) of the same molecule?
Its Activity is “Active”.

And the selectivity ratio [9]?
The selectivity ratio was 20.

What about the Activity (K562 [10]) of the same molecule?
Its Activity is “Active”.

What about the IC50 (B16) of the same molecule?
Its IC50 is 12.9 µM.

What about the Activity (K562 [11]) of the same molecule?
The Activity was 29.97%.

And the Activity (HepG2 [12])?
Its Activity is 37.6%.

What about the selectivity ratio [13] of the same molecule?
Its selectivity ratio is 20.

What about the Activity (HepG2 [14]) of the same molecule?
The Activity was 13.24%.

What about the Activity (HepG2 [15]) of the same molecule?
Its Activity is 61.39%.

And the Activity (HepG2 [16])?
The Activity was 2.7%.

What about the viability at 0.5 µM (HepG2 [17]) of the same molecule?
Its viability at 0.5 µM is 76.7%.

What about the viability at 2 µM (HepG2 [18]) of the same molecule?
Its viability at 2 µM is 31.5%.

What about the selectivity ratio [19] of the same molecule?
The selectivity ratio was 20.

And the Activity (K562 [20])?
Its Activity is 7.39%.

And the Activity (K562 [21])?
Its Activity is “Active”.

What about the Activity (K562 [22]) of the same molecule?
Its Activity is “Active”.

What about the Activity (K562 [23]) of the same molecule?
Its Activity is 4.77%.

What about the Activity (HepG2 [24]) of the same molecule?
The Activity was 27.19%.

What about the Activity (HepG2 [25]) of the same molecule?
Its Activity is 55.35%.

And the Activity (K562 [26])?
The Activity was “Active”.

What about the Activity (K562 [27]) of the same molecule?
Its Activity is 8.38%.

What about the Activity (HepG2 [28]) of the same molecule?
Its Activity is 4.42%.

Reference: ChEMBL document CHEMBL4706489, “Hydrogen sulfide releasing oridonin derivatives induce apoptosis through extrinsic and intrinsic pathways” (Eur J Med Chem, 2020)
